In ChEMBL document CHEMBL3244300, “Pyrimidinylpropenamides as antitumor agents. Analogues of the antibiotic sparsomycin” (1977):
In brackets after ≈: the same amount, converted by molar mass. Activity calls are given as the source filed them. No cut-off for these calls is given here.

Tests used:
Assay type in all cases: functional
P388 [1] = test: Antitumor activity against mouse P388 cells allografted in mouse assessed as increase in life span at 400 mg/kg, ip qd administered on day 1 to day 9 relative to control; settings: route intraperitoneal
How it was run: (§1)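 NCI Division of Cancer Treatment standard P-388 lymphocytic leukaemia protocol in mice. Drug given intraperitoneally once daily on days 1–9, with dose in mg/kg. The vehicle was water, saline or propylene glycol depending on the compound. T/C = (mean or median survival of treated ÷ control survival) × 100.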

KB = test: Cytotoxicity against human KB cells assessed as growth inhibition; settings: for EC50: Homo sapiens, KB, read-out: ED50 (the source's name)
How it was run: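 KB cell culture run under standard National Cancer Institute Division of Cancer Treatment protocols. Compounds were dissolved in water or propylene glycol as vehicle, depending on the compound. ED50 is the dose that inhibits growth to 50% of control growth, in μg/ml.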

P388 [2] = test: Antitumor activity against mouse P388 cells allografted in mouse assessed as increase in life span at 38.4 mg/kg, ip qd administered on day 1 to day 9 relative to control; settings: route intraperitoneal; how it was run: as §1
P388 [3] = test: Antitumor activity against mouse P388 cells allografted in mouse assessed as increase in life span at 256 mg/kg, ip qd administered on day 1 to day 9 relative to control; settings: route intraperitoneal; how it was run: as §1
P388 [4] = test: Antitumor activity against mouse P388 cells allografted in mouse assessed as increase in life span at 100 mg/kg, ip qd administered on day 1 to day 9 relative to control; settings: route intraperitoneal; how it was run: as §1
P388 [5] = test: Antitumor activity against mouse P388 cells allografted in mouse assessed as increase in life span at 6.25 mg/kg, ip qd administered on day 1 to day 9 relative to control; settings: route intraperitoneal; how it was run: as §1
P388 [6] = test: Antitumor activity against mouse P388 cells allografted in mouse assessed as increase in life span at 40 mg/kg, ip qd administered on day 1 to day 9 relative to control; settings: route intraperitoneal; how it was run: as §1
P388 [7] = test: Antitumor activity against mouse P388 cells allografted in mouse assessed as increase in life span at 5 mg/kg, ip qd administered on day 1 to day 9 relative to control; settings: route intraperitoneal; how it was run: as §1
P388 [8] = test: Antitumor activity against mouse P388 cells allografted in mouse assessed as increase in life span at 0.3 mg/kg, ip qd administered on day 1 to day 9 relative to control; settings: route intraperitoneal; how it was run: as §1

CSCC(CO)NC(=O)/C=C/c1c(C)[nH]c(=O)[nH]c1=O (single isomer, unassigned; (-))
T/C (P388 [1]; 400 mg/kg): 69%
EC50 (KB): > 100 µg/mL

Cc1[nH]c(=O)[nH]c(=O)c1/C=C/C(=O)NC(CO)CSCc1ccccc1 (single isomer, unassigned; (-))
T/C (P388 [1]): 95%
EC50 (KB): > 100 µg/mL

Cc1[nH]c(=O)[nH]c(=O)c1/C=C/C(=O)NC(CO)C[S+]([O-])Cc1ccccc1.O (single isomer, unassigned; (-))
T/C (P388 [1]): 93%
EC50 (KB): 88 µg/mL

CSCSCC(CO)NC(=O)/C=C/c1c(C)nc(O)nc1O (racemic) [listing 1 of 2 here]
ED50 (KB): inactive

Cc1[nH]c(=O)[nH]c(=O)c1/C=C/C(=O)NC(CO)CSC(C)C (stereo not given)
T/C (P388 [1]): 89%
EC50 (KB): > 100 µg/mL

CSCSCC(CO)NC(=O)/C=C/c1c(C)nc(O)nc1O (single isomer, unassigned; (-))
T/C (P388 [1]; 400 mg/kg): 86%
ED50 (KB): >100 µg/mL

CSCSCC(CO)NC(=O)/C=C/c1c(C)nc(O)nc1O (racemic) [listing 2 of 2 here]
T/C (P388 [2]): 92%

Cc1[nH]c(=O)[nH]c(=O)c1/C=C/C(=O)NC(CO)C[S+](C)[O-].O (racemic)
T/C (P388 [3]): 137%
ED50 (KB): 1.5 µg/mL

CCCCCCCCCCSCC(CO)NC(=O)/C=C/c1c(C)[nH]c(=O)[nH]c1=O (racemic)
T/C (P388 [4]): 155%

Cc1[nH]c(=O)[nH]c(=O)c1/C=C/C(=O)NC(CO)C[S+]([O-])C(C)C.O (single isomer, unassigned; (-))
T/C (P388 [1]): 113%
EC50 (KB): > 100 µg/mL

CSCC(CO)NC(=O)/C=C/c1c(C)[nH]c(=O)[nH]c1=O (racemic)
T/C (P388 [1]; 400 mg/kg): 88%

CCCCCCCCCC[S+]([O-])CC(CO)NC(=O)/C=C/c1c(C)nc(O)nc1O (racemic)
T/C (P388 [5]): 153%

Cc1[nH]c(=O)[nH]c(=O)c1/C=C/C(=O)NC(CO)C[S+](C)[O-].O (stereo in doubt; 10c)
T/C (P388 [6]): 100%
ED50 (KB): >100 µg/mL

CCCC[S+]([O-])CC(CO)NC(=O)/C=C/c1c(C)[nH]c(=O)[nH]c1=O (racemic)
EC50 (KB): 1.2 µg/mL (≈ 3.36 µM)
T/C (P388 [7]): 161%

CCCCSCC(CO)NC(=O)/C=C/c1c(C)[nH]c(=O)[nH]c1=O (single isomer, unassigned; (-))
EC50 (KB): 27 µg/mL (≈ 79.1 µM)

CSCSCC(CO)NC(=O)/C=C/c1c(C)nc(O)nc1O (single isomer, unassigned; (+))
T/C (P388 [1]; 400 mg/kg): 14%
ED50 (KB): 13 µg/mL (≈ 37.6 µM)

CSC[S+]([O-])C[C@H](CO)NC(=O)/C=C/c1c(C)[nH]c(=O)[nH]c1=O (stereo not given in full)
EC50 (KB): 0.08 µg/mL (≈ 0.221 µM)
T/C (P388 [8]): 156%

Cc1[nH]c(=O)[nH]c(=O)c1/C=C/C(=O)NC(CO)C[S+]([O-])C[S+](C)[O-].O (racemic)
EC50 (KB): 2.4 µg/mL
T/C (P388 [7]): 137%
